The values below come from publication PMC11044220 (ACS Omega, 2024).

The test system of assay [1] is HepG2 cells. The assay is described as follows: Cell cycle analysis by flow cytometry. It is filed as cell-based, human. To be noted: for percentage of cells at the G1 phase: IC50 concentration (4.23 μM), control 50.7%. In outline: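 HepG2 cells were treated for 48 h with 4.23 μM test compound, alongside untreated controls. DNA content was analysed by FACS to give the percentage of cells in G1, S and G2/M. The pre-G1 fraction was scored as the apoptotic (DNA-fragmented) population. Fold changes were expressed relative to the untreated control.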
A general note: Flow cytometry measures light scatter and fluorescence of single cells or particles in a stream.

A further assay addresses EGFR-TK (Homo sapiens, UniProt P00533). The assay is described as follows: EGFR-TK enzyme assay. It counts as biochemical.
For assay [2], the system named is HepG2 cells. The assay is described as follows: Annexin V-FITC/PI dual staining apoptosis assay. It counts as cell-based, human.
In assay [3] the test system is HepG2 cells. Put plainly: Mitochondrial membrane potential. It is filed as cell-based, human. To be noted: HepG2, 48 h, 4.23 μM (IC50 concentration). In outline:
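Whole HepG2 cells were incubated with 4.23 μM test compound for 48 h, then labelled with a green fluorescent mitochondrial dye. The percentage of cells with depolarised mitochondrial membranes was measured and expressed as fold relative to untreated HepG2 cells.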

Another assay deals with p53. The assay is described as follows: qRT-PCR for apoptotic markers: p53. It counts as cell-based.
The next assay has as its system Bax. The assay is described as follows: qRT-PCR for apoptotic markers: Bax. It counts as cell-based. On the technique in general: In qPCR the cycle at which signal appears reflects the starting amount.
For a further assay, the system named is Bcl2. Put plainly: qRT-PCR for apoptotic markers: Bcl2. It counts as cell-based.
The test system of assay [4] is HepG2 liver cancer cell line. The conditions noted are these: read-out: IC50 (μM) HepG2, MTT assay, mean of three independent replicates ± SE. On the technique in general: Tetrazolium assays rely on reduction of a dye to a coloured formazan, in cell work by metabolically active cells.

Chain of EGFR-TK (P00533 25-1210): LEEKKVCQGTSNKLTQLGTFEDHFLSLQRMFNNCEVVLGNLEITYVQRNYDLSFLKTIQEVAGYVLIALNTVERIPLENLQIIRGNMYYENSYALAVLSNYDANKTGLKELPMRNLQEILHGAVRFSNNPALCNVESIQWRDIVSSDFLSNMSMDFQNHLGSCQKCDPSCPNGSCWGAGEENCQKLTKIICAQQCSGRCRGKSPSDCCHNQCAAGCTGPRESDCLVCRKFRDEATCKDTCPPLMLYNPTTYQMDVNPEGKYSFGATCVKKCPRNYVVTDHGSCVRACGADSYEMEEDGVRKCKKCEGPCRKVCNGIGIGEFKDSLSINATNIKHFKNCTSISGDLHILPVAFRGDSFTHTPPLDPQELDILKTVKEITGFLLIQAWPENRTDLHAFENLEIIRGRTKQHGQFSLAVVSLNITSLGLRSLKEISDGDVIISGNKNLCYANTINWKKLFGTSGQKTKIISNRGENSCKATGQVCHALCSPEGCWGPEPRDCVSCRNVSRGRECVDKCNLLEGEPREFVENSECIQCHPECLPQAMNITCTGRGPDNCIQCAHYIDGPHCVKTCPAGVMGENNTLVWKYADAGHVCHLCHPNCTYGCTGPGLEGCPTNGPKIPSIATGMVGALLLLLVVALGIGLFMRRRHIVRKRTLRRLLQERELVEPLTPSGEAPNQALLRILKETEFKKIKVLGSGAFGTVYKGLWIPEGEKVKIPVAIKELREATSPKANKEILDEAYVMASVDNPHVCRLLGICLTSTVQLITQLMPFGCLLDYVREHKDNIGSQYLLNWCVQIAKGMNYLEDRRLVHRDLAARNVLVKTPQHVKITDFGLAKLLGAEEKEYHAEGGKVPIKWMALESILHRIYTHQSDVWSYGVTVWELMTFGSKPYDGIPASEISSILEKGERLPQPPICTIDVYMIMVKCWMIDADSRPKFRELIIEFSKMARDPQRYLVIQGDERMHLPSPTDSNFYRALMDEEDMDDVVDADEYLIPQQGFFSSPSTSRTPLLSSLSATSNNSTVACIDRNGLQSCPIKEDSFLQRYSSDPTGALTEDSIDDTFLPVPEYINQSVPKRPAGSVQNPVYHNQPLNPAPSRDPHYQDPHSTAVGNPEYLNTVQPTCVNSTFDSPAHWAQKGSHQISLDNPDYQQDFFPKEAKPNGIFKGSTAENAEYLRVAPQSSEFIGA

On to `O=C(NN=C(c1ccccc1)c1ccccc1)/C(=C/c1ccc(F)cc1)NC(=O)c1ccccc1` [compound 5, (Z)-N-(3-(2-(Diphenylmethylene)hydrazinyl)-1-(4-fluorophenyl)-3-oxoprop-1-en-2-yl)benzamide], for which the “percentage of cells at the G1 phase” value with HepG2 cells [1] (HepG2, 48 h) is on record as 64.2%.

By IC50 is commonly meant the point on the concentration scale where inhibition reaches its midpoint. On EGFR-TK, `O=C1/C(=C/c2ccc(F)cc2)N=C(c2ccccc2)N1c1ccc(S(=O)(=O)Nc2ncccn2)cc1` [compound 6, (Z)-4-(4-(4-Fluorobenzylidene)-5-oxo-2-phenyl-4,5-dihydro-1H-imidazol-1-yl)-N-(pyrimidin-2-yl)benzenesulfonamide] showed an IC50 of 0.13 µM. For the same compound, in the assay with HepG2 cells [1] (HepG2, 48 h), the “percentage of cells at the G1 phase” value was 64.2%. For the same compound, the “cells at the pre-G1 phase” value with HepG2 cells [1] (HepG2, 48 h, IC50 concentration, control 2.5%) is given as 55.5%. Besides, in the assay on HepG2 cells [1] (HepG2, IC50 concentration), the “cell cycle arrest at the G1 phase, fold compared to untreated HepG2 control” value is reported as 1.28 fold. The “total apoptotic cells (early and late apoptosis and necrosis)” value in the assay with HepG2 cells [2] (HepG2, 48 h, IC50 concentration (4.23 μM), control 2.5%) was found to be 55.5%. The “ratio of both early and late apoptosis” value in the assay on HepG2 cells [2] (HepG2, IC50 concentration, control 0.7%) is given as 44.8%. The “decrease of MMP level, fold compared with untreated control HepG2” value in the assay on HepG2 cells [3] turned out to be 2.84 fold. Also, in the assay with p53, the “p53 level, fold change compared with no treatment control” value was determined as 4.7 fold. In addition, the “Bax level, fold change compared with no treatment control” value in the assay with Bax came out at 3.7 fold. Moreover, the “Bcl2 level, fold change” value with Bcl2 worked out at 0.38 fold.

Turning to `O=C1NN(c2ccccc2)C(c2ccccc2)=N/C1=C\c1ccc(F)cc1` [compound 7, (Z)-5-(4-Fluorobenzylidene)-2,3-diphenyl-1,2-dihydro-1,2,4-triazin-6(5H)-one], the IC50 in assay [4] turned out to be 5.89 ± 0.19 µM.
